Test results reported in ChEMBL document CHEMBL1150779, “Triazolopyrimidine-based dihydroorotate dehydrogenase inhibitors with potent and selective activity against the malaria parasite Plasmodium falciparum” (J Med Chem, 2008).

Columns and labels:
[1] = system: Plasmodium falciparum; assay: Antiplasmodial activity against Plasmodium falciparum 3D7 in erythrocytes as [3H]hypoxanthine uptake; assay type: functional, organism-based
Method in brief: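 Parasites grown in RPMI-1640 with 20% human type A+ plasma and 2% (w/v) red blood cells; drug-treated infected erythrocytes assayed for [3H]-hypoxanthine uptake. Triplicate points over a range of inhibitor concentrations; EC50 from fit of % proliferation to a Hill-type equation; reported values average at least 2 independent experiments.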

[2] = biological target: T1, Dihydroorotate dehydrogenase (Plasmodium falciparum, UniProt Q54A96); assay: Inhibition of Plasmodium falciparum DHODH assessed as reduction of 2,6-dichloroindophenol by stopped flow spectroscopy
T1 sequence (Q54A96 whole entry): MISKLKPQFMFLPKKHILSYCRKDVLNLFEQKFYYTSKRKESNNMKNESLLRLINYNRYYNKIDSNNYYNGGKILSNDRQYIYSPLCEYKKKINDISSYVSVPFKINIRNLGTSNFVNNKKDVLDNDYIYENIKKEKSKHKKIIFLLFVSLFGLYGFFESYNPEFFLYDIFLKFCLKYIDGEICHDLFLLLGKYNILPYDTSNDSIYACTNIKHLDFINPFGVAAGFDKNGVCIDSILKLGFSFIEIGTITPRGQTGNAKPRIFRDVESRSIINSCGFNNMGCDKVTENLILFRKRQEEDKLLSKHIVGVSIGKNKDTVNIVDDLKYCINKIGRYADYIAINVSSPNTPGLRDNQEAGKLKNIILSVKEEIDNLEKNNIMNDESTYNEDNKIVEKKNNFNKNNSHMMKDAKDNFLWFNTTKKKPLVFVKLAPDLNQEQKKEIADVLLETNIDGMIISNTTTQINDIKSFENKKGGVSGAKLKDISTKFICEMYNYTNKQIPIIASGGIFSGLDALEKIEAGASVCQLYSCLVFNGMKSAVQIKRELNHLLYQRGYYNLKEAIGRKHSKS
Method in brief: (§1)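 Truncated soluble enzyme expressed in E. coli. Steady-state assay: DCIP (0.12 mM) reduction at 600 nm, 5–10 nM enzyme, 0.2 mM L-dihydroorotate, 0.02 mM CoQD, in 100 mM HEPES pH 8.0, 150 mM NaCl, 10% glycerol, 0.1% Triton, 20°C.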

[3] = biological target: Dihydroorotate dehydrogenase (quinone), mitochondrial (Homo sapiens, UniProt Q02127); assay: Inhibition of human DHODH assessed as reduction of 2,6-dichloroindophenol by stopped flow spectroscopy
Method in brief: as §1, with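 “20°C. CoQ-independent oxidase background subtracted; triplicate points per concentration; IC50 from curve fit, ≥2 experiments.” for “20°C.”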

[4] = system: Plasmodium falciparum; assay: Antiplasmodial activity against Plasmodium falciparum HB3 in erythrocytes as [3H]hypoxanthine uptake; conditions: HB3, 3 h
[5] = system: Plasmodium falciparum; assay: Antiplasmodial activity against Plasmodium falciparum Dd2 in erythrocytes as [3H]hypoxanthine uptake; conditions: Dd2, 3 h
[6] = system: Plasmodium falciparum; assay: Antiplasmodial activity against Plasmodium falciparum D6 in erythrocytes as [3H]hypoxanthine uptake; conditions: D6, 3 h
[7] = system: L1210; assay: Cytotoxicity against mouse L1210 cells
[8] = system: Plasmodium falciparum; assay: Antiplasmodial activity against Plasmodium falciparum FCR3 in erythrocytes as [3H]hypoxanthine uptake; conditions: FCR3, 3 h
[9] = system: Plasmodium falciparum; assay: Antiplasmodial activity against Plasmodium falciparum K1 in erythrocytes as [3H]hypoxanthine uptake; conditions: K1, 3 h

Sequence of Dihydroorotate dehydrogenase (quinone), mitochondrial (Q02127 whole entry): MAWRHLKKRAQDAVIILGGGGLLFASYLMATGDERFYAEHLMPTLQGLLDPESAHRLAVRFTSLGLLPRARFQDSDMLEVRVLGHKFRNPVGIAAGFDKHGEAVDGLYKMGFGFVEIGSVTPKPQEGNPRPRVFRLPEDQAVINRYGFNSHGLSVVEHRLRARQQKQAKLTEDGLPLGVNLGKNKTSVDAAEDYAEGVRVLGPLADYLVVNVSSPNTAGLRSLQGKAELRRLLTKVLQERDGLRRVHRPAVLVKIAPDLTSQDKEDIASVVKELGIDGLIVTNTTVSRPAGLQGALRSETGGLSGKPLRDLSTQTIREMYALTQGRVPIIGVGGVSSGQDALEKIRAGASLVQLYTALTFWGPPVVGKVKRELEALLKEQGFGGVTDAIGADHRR

Row | Structure (SMILES) | IC50 [1] | IC50 [2] | IC50 [3] | EC50 [4] | EC50 [5] | EC50 [6] | EC50 [7] | EC50 [8] | EC50 [9]
1 | Cc1cc(Nc2ccc(C(N)=O)cc2)n2ncnc2n1 | > 50000 nM | > 200000 nM | > 200 µM | – | – | – | – | – | –
2 | Cc1cc(N(C)c2ccc3ccccc3c2)n2ncnc2n1 | 16000 nM | 3000 nM | > 200 µM | – | – | – | – | – | –
3 | Cc1cc(Nc2ccc3c(=O)cc(C)oc3c2)n2ncnc2n1 | 410 nM | 2000 nM | > 200 µM | – | – | – | – | – | –
4 | Cc1cc(Nc2cnc3ccccc3c2)n2ncnc2n1 | 1600 nM | 1700 nM | > 200 µM | – | – | – | – | – | –
5 | Cc1cc(Nc2cccc3ccccc23)n2ncnc2n1 | 4400 nM | 45000 nM | > 200 µM | – | – | – | – | – | –
6 | Cc1cc(Nc2ccc3ccccc3c2)n2ncnc2n1 | 79 nM | – | > 200 µM | 100 nM | 140 nM | 58 nM | > 10 µM | 180 nM | 140 nM
7 | Cc1nc2ncnn2c(Nc2ccc3ccccc3c2)c1C | 550 nM | 160 nM | > 200 µM | – | – | – | – | – | –
8 | Cc1cc(Nc2cc3ccccc3cc2O)n2ncnc2n1 | 1700 nM | 330 nM | > 200 µM | – | – | – | – | – | –
9 | Cc1cc(Nc2ccccc2)n2ncnc2n1 | > 100000 nM | > 100000 nM | > 200 µM | – | – | – | – | – | –
10 | Cc1cc(Nc2ccc3cc4ccccc4cc3c2)n2ncnc2n1 | 190 nM | 56 nM | > 200 µM | – | – | – | – | – | –
11 | Cc1cc(Nc2ccc3ncccc3c2)n2ncnc2n1 | 2200 nM | 1200 nM | > 200 µM | – | – | – | – | – | –
12 | FC(F)(F)c1cc(Nc2ccc3ccccc3c2)n2ncnc2n1 | 3300 nM | 210 nM | > 200 µM | – | – | – | – | – | –
13 | CCc1cc(Nc2ccc3ccccc3c2)n2ncnc2n1 | 310 nM | 190 nM | > 200 µM | – | – | – | – | – | –
14 | Cc1cc(N(Cc2ccccc2)c2ccc3ccccc3c2)n2ncnc2n1 | 35000 nM | 93000 nM | > 200 µM | – | – | – | – | – | –
